In ChEMBL document CHEMBL4251739, “Rhodanine as a Potent Scaffold for the Development of Broad-Spectrum Metallo-β-lactamase Inhibitors” (ACS Med Chem Lett, 2018):
pIC50: −log10 of the molar value.

How the values were obtained:
[1] = Inhibition of bacterial VIM2 expressed in Escherichia coli BL21(DE3) using cefazolin as substrate by spectrometric method; design: species or system Bacteria
In short: (§1)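 Purified enzymes, overexpressed and purified by earlier methods, assayed under steady-state conditions by UV spectrometry in 50 mM Tris, pH 7.0. Substrate for NDM-1, VIM-2 and L1 was cefazolin (50 µM), read at 262 nm. Substrate for ImiS was imipenem (60 µM), read at 300 nm. Inhibitor varied 0–50 µM; IC50 is the concentration giving 50% loss of activity.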

[2] = Inhibition of bacterial ImiS expressed in Escherichia coli BL21(DE3) using imipenem as substrate by spectrometric method; design: species or system Bacteria; in short: as §1
[3] = Inhibition of bacterial L1 expressed in Escherichia coli BL21(DE3) using cefazolin as substrate by spectrometric method; design: species or system Bacteria; in short: as §1
Bacteria [4] = experiment: Inhibition of bacterial NDM1 expressed in Escherichia coli BL21(DE3) at 50 uM using cefazolin as substrate by spectrometric method relative to control
Bacteria [5] = experiment: Inhibition of bacterial NDM1 expressed in Escherichia coli DH10B assessed as potentiation of cefazolin-induced antibacterial activity by measuring cefazolin MIC at 32 ug/ml after 16 hrs by broth micro-dilution method (reference value: 8 ug/ml)
Bacteria [6] = experiment: Inhibition of bacterial VIM2 expressed in Escherichia coli DH10B assessed as potentiation of cefazolin-induced antibacterial activity by measuring cefazolin MIC at 32 ug/ml after 16 hrs by broth micro-dilution method (reference value: 512 ug/ml)
Bacteria [7] = experiment: Inhibition of bacterial ImiS expressed in Escherichia coli DH10B assessed as potentiation of imipenem-induced antibacterial activity by measuring imipenem MIC at 32 ug/ml after 16 hrs by broth micro-dilution method (reference value: 2 ug/ml)
Bacteria [8] = experiment: Inhibition of bacterial L1 expressed in Escherichia coli DH10B assessed as potentiation of cefazolin-induced antibacterial activity by measuring cefazolin MIC at 32 ug/ml after 16 hrs by broth micro-dilution method (reference value: 32 ug/ml)
In short: (§2)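 Dose-dependent cefazolin MIC assay against E. coli DH10B expressing L1 from a pBCSK plasmid, with varied inhibitor doses up to 256 µg/mL. Fold decrease in MIC was taken relative to cefazolin alone. Medium pH was monitored during the assay.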

Bacteria [9] = experiment: Inhibition of bacterial VIM2 expressed in Escherichia coli DH10B assessed as potentiation of cefazolin-induced antibacterial activity by measuring fold reduction in cefazolin MIC at 32 ug/ml after 16 hrs by broth micro-dilution method relative to cefazolin alone
[10] = Inhibition of bacterial NDM1 expressed in Escherichia coli BL21(DE3) using cefazolin as substrate by spectrometric method; design: species or system Bacteria; in short: as §1
Bacteria [11] = experiment: Inhibition of bacterial ImiS expressed in Escherichia coli BL21(DE3) at 50 uM using imipenem as substrate by spectrometric method relative to control
Bacteria [12] = experiment: Inhibition of bacterial L1 expressed in Escherichia coli DH10B assessed as potentiation of cefazolin-induced antibacterial activity by measuring fold reduction in cefazolin MIC at 32 ug/ml after 16 hrs by broth micro-dilution method relative to cefazolin alone; in short: as §2
[13] = Cytotoxicity against mouse L929 cells assessed as cell viability up to 200 uM after 48 hrs by CCK8 assay relative to control; format: cell-based; settings: read-out: Activity
In short: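 Mouse fibroblast L929 cells exposed to inhibitors at 12.5, 25, 50, 100, 200 and 400 µM working concentrations; percentage of cells maintaining viability measured.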

Bacteria [14] = experiment: Inhibition of bacterial NDM1 expressed in Escherichia coli DH10B assessed as potentiation of cefazolin-induced antibacterial activity by measuring fold reduction in cefazolin MIC at 32 ug/ml after 16 hrs by broth micro-dilution method relative to cefazolin alone
Bacteria [15] = experiment: Inhibition of bacterial L1 expressed in Escherichia coli DH10B assessed as potentiation of cefazolin-induced antibacterial activity by measuring cefazolin MIC at 16 ug/ml after 16 hrs by broth micro-dilution method (reference value: 32 ug/ml); in short: as §2
Bacteria [16] = experiment: Inhibition of bacterial L1 expressed in Escherichia coli DH10B assessed as potentiation of cefazolin-induced antibacterial activity by measuring cefazolin MIC at 64 ug/ml after 16 hrs by broth micro-dilution method (reference value: 32 ug/ml); in short: as §2
Bacteria [17] = experiment: Inhibition of bacterial L1 expressed in Escherichia coli DH10B assessed as potentiation of cefazolin-induced antibacterial activity by measuring cefazolin MIC at 128 ug/ml after 16 hrs by broth micro-dilution method (reference value: 32 ug/ml); in short: as §2
Bacteria [18] = experiment: Inhibition of bacterial L1 expressed in Escherichia coli DH10B assessed as potentiation of cefazolin-induced antibacterial activity by measuring cefazolin MIC at 256 ug/ml after 16 hrs by broth micro-dilution method (reference value: 32 ug/ml); in short: as §2
Bacteria [19] = experiment: Inhibition of bacterial L1 expressed in Escherichia coli DH10B assessed as potentiation of cefazolin-induced antibacterial activity by measuring fold reduction in cefazolin MIC at 256 ug/ml after 16 hrs by broth micro-dilution method relative to cefazolin alone; in short: as §2
Escherichia coli [20] = experiment: Toxicity against Escherichia coli DH10B up to 256 ug/ml after 16 hrs by broth micro-dilution method; format: organism-based, K-12 substr. DH10B; settings: in vivo
In short: (§3)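 Compounds alone, at the same doses used in the MIC potentiation assays, tested for antibacterial effect against E. coli with and without MβL expression.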

Escherichia coli [21] = experiment: Toxicity against Escherichia coli DH10B expressing bacterial L1 up to 256 ug/ml after 16 hrs by broth micro-dilution method; format: organism-based, K-12 substr. DH10B; settings: in vivo; in short: as §3
Bacteria [22] = experiment: Inhibition of bacterial L1 expressed in Escherichia coli DH10B assessed as potentiation of cefazolin-induced antibacterial activity by measuring decrease in cefazolin MIC after 16 hrs by broth micro-dilution method; in short: as §2
Bacteria [23] = experiment: Inhibition of bacterial NDM1 expressed in Escherichia coli BL21(DE3) at 20 uM using cefazolin as substrate by spectrometric method relative to control
Bacteria [24] = experiment: Inhibition of bacterial VIM2 expressed in Escherichia coli BL21(DE3) at 4 uM using cefazolin as substrate by spectrometric method relative to control
Bacteria [25] = experiment: Inhibition of bacterial ImiS expressed in Escherichia coli BL21(DE3) at 40 uM using imipenem as substrate by spectrometric method relative to control
Bacteria [26] = experiment: Inhibition of bacterial L1 expressed in Escherichia coli BL21(DE3) at 0.8 uM using cefazolin as substrate by spectrometric method relative to control
Bacteria [27] = experiment: Inhibition of bacterial VIM2 expressed in Escherichia coli BL21(DE3) at 50 uM using cefazolin as substrate by spectrometric method relative to control
[28] = Stability of the compound in pH 6 to 6.5 MES buffer at 50 uM after 24 hrs by UV-Vis spectra analysis; format: physicochemical; settings: pH 6, 24 h
In short: (§4)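 Compound at 50 µM held in MES (pH 5.5, 6.0, 6.5), in Tris (pH 7.0–8.5), or in Tris pH 7.0 containing L1. Absorbance change at 401 nm followed over 24 h.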

[29] = Stability of the compound in pH 7 Tris buffer at 50 uM after 24 hrs by UV-Vis spectra analysis; format: physicochemical; settings: pH 7, 24 h; in short: as §4
[30] = Stability of the compound in pH 7 Tris buffer at 50 uM after 24 hrs in presence of bacterial L1 by UV-Vis spectra analysis; format: ADME; settings: pH 7, 24 h; in short: as §4

Compound	pIC50 [1]	pIC50 [2]	pIC50 [3]	MIC (Bacteria [5])	MIC (Bacteria [6])	MIC (Bacteria [7])	MIC (Bacteria [8])	fold change (FC) (Bacteria [9])	pIC50 [10]	fold change (FC) (Bacteria [12])	fold change (FC) (Bacteria [14])	inhibition (Bacteria [27])	viability at 48 h [13]	other results
O=C(O)c1ccc(N2C(=O)/C(=C/c3ccc4ccccc4c3)SC2=S)cc1	5.72	4.78	6.92	> 64 µg/mL	128 µg/mL	1 µg/mL	8 µg/mL	4						inhibition (Bacteria [4]): < 50%
O=C(O)CN1C(=O)/C(=C/c2ccccc2[N+](=O)[O-])SC1=S	4.77		6.66	4 µg/mL	256 µg/mL	2 µg/mL	4 µg/mL		4.56	8			80%	inhibition (Bacteria [11]): < 50%
O=C(O)c1ccc(N2C(=O)/C(=C/c3ccccn3)SC2=S)cc1	6.04		6.68	2 µg/mL	128 µg/mL	2 µg/mL	8 µg/mL	4	5.95		4 to 8			inhibition (Bacteria [11]): < 50%
COc1ccc(/C=C2\SC(=S)N(c3ccc(C(=O)O)cc3)C2=O)cc1		4.82	6.51	2 µg/mL	> 512 µg/mL	0.5 µg/mL	4 µg/mL		4.92	8	4 to 8	< 50%		Stability [28]: Stable; Stability [29]: Stable; Stability [30]: Stable
O=C(O)c1ccc(N2C(=O)/C(=C/c3cccc4ccccc34)SC2=S)cc1		5.16	7.00	8 µg/mL	512 µg/mL	1 µg/mL	8 µg/mL					< 50%		inhibition (Bacteria [4]): < 50%
O=C(O)c1ccc(N2C(=O)/C(=C/c3ccccc3)SC2=S)cc1		4.74	6.68	1 µg/mL	512 µg/mL	1 µg/mL	8 µg/mL		5.06		4 to 8	< 50%		

Further compounds by rising pIC50 [3], results first:

pIC50 [1]	pIC50 [2]	pIC50 [3]	MIC (Bacteria [5])	MIC (Bacteria [6])	MIC (Bacteria [7])	MIC (Bacteria [8])	fold change (FC) (Bacteria [9])	pIC50 [10]	fold change (FC) (Bacteria [12])	fold change (FC) (Bacteria [14])	inhibition (Bacteria [27])	Compound	viability at 48 h [13]	other results
		7.00	8 µg/mL	512 µg/mL	1 µg/mL	4 µg/mL			8		< 50%	O=C(O)CN1C(=O)/C(=C/c2ccc([N+](=O)[O-])cc2[N+](=O)[O-])SC1=S	80%	inhibition (Bacteria [11]): < 50%; inhibition (Bacteria [4]): < 50%
5.44	5.11	7.15	1 µg/mL	128 µg/mL	1 µg/mL	8 µg/mL	4	4.91		4 to 8		O=C(O)c1ccc(N2C(=O)/C(=C/c3ccc(Cl)cc3)SC2=S)cc1		
5.63	5.11	7.15	4 µg/mL	128 µg/mL	1 µg/mL	8 µg/mL	4	4.97				O=C(O)c1ccc(N2C(=O)/C(=C/c3ccc(C(F)(F)F)cc3)SC2=S)cc1		
6.72	5.52	7.30	4 µg/mL	128 µg/mL	1 µg/mL	4 µg/mL	4	5.88	8			O=C(O)c1ccc(N2C(=O)/C(=C/c3ccccc3[N+](=O)[O-])SC2=S)cc1	80%	inhibition (Bacteria [23]): > 95%; inhibition (Bacteria [24]): > 95%; inhibition (Bacteria [25]): > 95%; inhibition (Bacteria [26]): > 95%; MIC (Bacteria [15]): 16 µg/mL; MIC (Bacteria [16]): 4 µg/mL; MIC (Bacteria [17]): 2 µg/mL; MIC (Bacteria [18]): 2 µg/mL; fold change (FC) (Bacteria [19]): 16; Activity (Escherichia coli [20]): Non-Toxic; Activity (Escherichia coli [21]): Non-Toxic; inhibition (Bacteria [22]): Dose-dependent effect
5.46	5.12	7.52	1 µg/mL	128 µg/mL	1 µg/mL	8 µg/mL	4	4.97		4 to 8		O=C(O)c1ccc(N2C(=O)/C(=C/c3ccc(Cl)cc3Cl)SC2=S)cc1		
5.41	4.80	7.70	1 µg/mL	128 µg/mL	1 µg/mL	4 µg/mL	4	5.17	8	4 to 8		O=C(O)c1ccc(N2C(=O)/C(=C/c3ccc([N+](=O)[O-])cc3[N+](=O)[O-])SC2=S)cc1	> 80%	MIC (Bacteria [15]): 8 µg/mL; MIC (Bacteria [16]): 2 µg/mL; MIC (Bacteria [17]): 2 µg/mL; MIC (Bacteria [18]): 1 µg/mL; fold change (FC) (Bacteria [19]): 32; Activity (Escherichia coli [20]): Non-Toxic; Activity (Escherichia coli [21]): Non-Toxic; inhibition (Bacteria [22]): Dose-dependent effect
